# Measured values published in ChEMBL document CHEMBL3769318, “The Rational Design of Selective Benzoxazepin Inhibitors of the α-Isoform of Phosphoinositide 3-Kinase Culminating in the Identification of (S)-2-((2-(1-Isopropyl-1H-1,2,4-triazol-5-yl)-5,6-dihydrobenzo[f]imidazo[1,2-d][1,4]oxazepin-9-yl)oxy)propanamide (GDC-0326)” (J Med Chem, 2016).
# pEC50, pIC50: −log10 of the molar value.
# Assays:
# Cytochrome P450 2D6 = Cytochrome P450 2D6 (Homo sapiens, UniProt P10635); test: Inhibition of CYP2D6 (unknown origin); assay type: ADME
# Cytochrome P450 2D6, sequence (P10635 whole entry): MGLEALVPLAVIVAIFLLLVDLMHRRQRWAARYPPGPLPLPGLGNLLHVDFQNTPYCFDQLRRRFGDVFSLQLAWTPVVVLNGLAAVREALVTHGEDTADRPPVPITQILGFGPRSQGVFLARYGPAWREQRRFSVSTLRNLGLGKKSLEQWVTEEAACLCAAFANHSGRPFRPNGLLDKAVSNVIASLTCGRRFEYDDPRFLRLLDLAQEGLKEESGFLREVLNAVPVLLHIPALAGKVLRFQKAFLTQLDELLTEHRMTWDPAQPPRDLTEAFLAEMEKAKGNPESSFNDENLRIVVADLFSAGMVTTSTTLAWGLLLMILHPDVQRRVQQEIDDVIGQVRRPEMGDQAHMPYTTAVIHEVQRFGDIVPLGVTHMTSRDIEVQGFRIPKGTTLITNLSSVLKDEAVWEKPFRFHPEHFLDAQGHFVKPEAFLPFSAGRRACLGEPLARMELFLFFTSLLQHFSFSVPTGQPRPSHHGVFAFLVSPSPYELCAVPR
# KPL4 = test: Antitumor activity against human KPL4 cells xenografted in po dosed SCID beige mouse assessed as tumor growth inhibition administered daily for 21 days; assay type: functional, organism-based
# Procedure, shortened: (§1)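 KPL-4 breast cancer xenografts grown in scid beige mice; oral dosing once daily for 21 days in MCT vehicle (0.5% methylcellulose/0.2% Tween-80) at 0.78–25 mg/kg, 10 animals per group; tumor volumes fitted and tumor growth inhibition calculated versus vehicle-treated mice.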
# [1] = Oral bioavailability in NCR nude mouse at 25 mg/kg; assay type: ADME, organism-based; settings: in vivo
# [2] = Plasma protein binding in Cynomolgus monkey at 5 uM after 4 hrs by LC-MS/MS analysis; assay type: ADME, cell-free, Macaca fascicularis; settings: read-out: PPB (converted)
# Procedure, shortened: (§2)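 Equilibrium dialysis of pooled plasma (n ≥ 3) spiked with compound at 5 µM total against PBS pH 7.4, 37 °C, 5% CO2, for 4 h; plasma and buffer concentrations measured by LC-MS/MS; percent unbound calculated as buffer/plasma ×100.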
# [3] = Cmax in Sprague-Dawley rat at 5 mg/kg, po; assay type: ADME, organism-based; design: dose 5 mg/kg, route oral; settings: in vivo
# Procedure, shortened: (§3)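 Male Sprague-Dawley rats dosed PO at 5 mg/kg in 0.5% methylcellulose/0.2% Tween 80 (MCT); the IV reference arm was 1 mg/kg in 60% PEG400/10% ethanol.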
# [4] = Cmax in NCR nude mouse at 25 mg/kg, po; assay type: ADME, organism-based; design: dose 25 mg/kg, route oral; settings: in vivo
# [5] = Clearance in Sprague-Dawley rat at 1 mg/kg, iv; assay type: ADME, organism-based; settings: in vivo
# [6] = Apparent permeability from apical to basolateral side in MDCK cells; assay type: ADME, cell-based, Canis lupus familiaris; settings: dog
# Canis familiaris [7] = test: AUC in Beagle dog at 2 mg/kg, po; assay type: ADME, organism-based, Canis lupus familiaris; settings: in vivo
# [8] = Antitumor activity against human KPL4 cells xenografted in SCID beige mouse assessed as tumor growth inhibition at 6.25 mg/kg, po qd for 21 days; assay type: functional; settings: 504 h, read-out: TGI; procedure, shortened: as §1
# [9] = Plasma protein binding in Sprague-Dawley rat at 5 uM after 4 hrs by LC-MS/MS analysis; assay type: ADME, cell-free; settings: read-out: PPB (converted); procedure, shortened: as §2
# Canis familiaris [10] = test: Oral bioavailability in Beagle dog at 2 mg/kg; assay type: ADME, organism-based, Canis lupus familiaris; settings: in vivo
# Procedure, shortened: (§4)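 Single oral dose at 2 mg/kg in 0.5% methylcellulose with 0.2% Tween 80, given to beagle dogs or male cynomolgus monkeys; the IV reference was 1 mg/kg in 60% PEG400/10% ethanol.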
# [11] = Antiproliferative activity against human MCF7-neo/Her2 cells after 3 days by luminescence plate reader method; assay type: functional, cell-based; settings: 72 h
# [12] = Thermodynamic solubility of compound at pH 7.4; assay type: physicochemical; settings: buffer, read-out: Therm_solubility
# [13] = AUC in NCR nude mouse at 25 mg/kg, po; assay type: ADME, organism-based; settings: in vivo
# Cytochrome P450 3A4 = Cytochrome P450 3A4 (Homo sapiens, UniProt P08684); test: Inhibition of CYP3A4 (unknown origin); assay type: ADME
# Cytochrome P450 3A4, sequence (P08684 whole entry): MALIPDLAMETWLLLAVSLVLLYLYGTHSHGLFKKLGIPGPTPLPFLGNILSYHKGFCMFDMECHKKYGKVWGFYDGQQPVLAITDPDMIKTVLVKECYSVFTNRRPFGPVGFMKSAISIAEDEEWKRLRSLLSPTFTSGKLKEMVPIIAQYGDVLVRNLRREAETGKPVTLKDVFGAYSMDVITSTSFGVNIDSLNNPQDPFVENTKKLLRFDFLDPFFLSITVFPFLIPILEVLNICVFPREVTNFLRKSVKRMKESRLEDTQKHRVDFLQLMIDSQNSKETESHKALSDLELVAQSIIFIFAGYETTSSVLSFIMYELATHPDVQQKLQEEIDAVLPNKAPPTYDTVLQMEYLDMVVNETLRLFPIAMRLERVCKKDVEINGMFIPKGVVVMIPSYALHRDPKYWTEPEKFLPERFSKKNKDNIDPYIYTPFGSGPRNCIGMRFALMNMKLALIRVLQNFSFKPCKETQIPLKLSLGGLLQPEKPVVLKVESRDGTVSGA
# [14] = Antitumor activity against human MCF7-neo/Her2 cells xenografted in mouse assessed as tumor growth inhibition at 1.56 mg/kg, po qd for 21 days; assay type: functional; settings: 504 h, read-out: TGI
# Procedure, shortened: (§5)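 MCF7-neo/HER2 breast cancer xenografts grown in nude mice; daily oral dosing for 21 days in 0.5% methylcellulose/0.2% Tween-80 vehicle at 0.78–25 mg/kg, 10 animals per group; fitted tumor volumes compared against vehicle-treated mice to give tumor growth inhibition.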
# [15] = Plasma protein binding in Beagle dog at 5 uM after 4 hrs by LC-MS/MS analysis; assay type: ADME, cell-free, Canis lupus familiaris; settings: read-out: PPB (converted); procedure, shortened: as §2
# [16] = Cmax in Beagle dog at 2 mg/kg, po; assay type: ADME, organism-based, Canis lupus familiaris; design: dose 2 mg/kg, route oral; settings: in vivo; procedure, shortened: as §4
# [17] = Clearance in NCR nude mouse at 1 mg/kg, iv; assay type: ADME, organism-based; settings: in vivo
# [18] = Oral bioavailability in Sprague-Dawley rat at 5 mg/kg; assay type: ADME, organism-based; settings: in vivo; procedure, shortened: as §3
# [19] = Clearance in Cynomolgus monkey at 1 mg/kg, iv; assay type: ADME, organism-based, Macaca fascicularis; settings: in vivo
# [20] = Antitumor activity against human KPL4 cells xenografted in SCID beige mouse assessed as tumor growth inhibition at 3.25 mg/kg, po qd for 21 days; assay type: functional; settings: 504 h, read-out: TGI; procedure, shortened: as §1
# [21] = Cytotoxicity against human KPL4 cells after 4 days by luminescence plate reader method; assay type: functional, cell-based; settings: KPL4, 96 h
# [22] = Volume of distribution at steady state in Cynomolgus monkey at 1 mg/kg, iv; assay type: ADME, organism-based, Macaca fascicularis; settings: in vivo, read-out: Vdss
# Cytochrome P450 2C9 = Cytochrome P450 2C9 (Homo sapiens, UniProt P11712); test: Inhibition of CYP2C9 (unknown origin); assay type: ADME
# Cytochrome P450 2C9, sequence (P11712 whole entry): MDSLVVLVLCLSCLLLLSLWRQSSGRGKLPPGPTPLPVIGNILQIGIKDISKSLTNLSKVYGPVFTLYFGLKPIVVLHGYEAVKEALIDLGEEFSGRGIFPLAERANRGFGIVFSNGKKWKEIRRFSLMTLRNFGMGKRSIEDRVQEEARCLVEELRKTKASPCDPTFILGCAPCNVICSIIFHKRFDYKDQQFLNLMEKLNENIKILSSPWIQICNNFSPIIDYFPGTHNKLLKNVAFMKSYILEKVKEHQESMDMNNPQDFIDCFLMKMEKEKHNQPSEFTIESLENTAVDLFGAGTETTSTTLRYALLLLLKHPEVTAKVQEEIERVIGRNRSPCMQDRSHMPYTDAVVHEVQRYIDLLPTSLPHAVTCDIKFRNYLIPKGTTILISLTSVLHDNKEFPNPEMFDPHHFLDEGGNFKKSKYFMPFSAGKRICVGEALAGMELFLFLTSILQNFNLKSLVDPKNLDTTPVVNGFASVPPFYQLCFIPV
# Cytochrome P450 2C19 = Cytochrome P450 2C19 (Homo sapiens, UniProt P33261); test: Inhibition of CYP2C19 (unknown origin); assay type: ADME
# Cytochrome P450 2C19, sequence (P33261 whole entry): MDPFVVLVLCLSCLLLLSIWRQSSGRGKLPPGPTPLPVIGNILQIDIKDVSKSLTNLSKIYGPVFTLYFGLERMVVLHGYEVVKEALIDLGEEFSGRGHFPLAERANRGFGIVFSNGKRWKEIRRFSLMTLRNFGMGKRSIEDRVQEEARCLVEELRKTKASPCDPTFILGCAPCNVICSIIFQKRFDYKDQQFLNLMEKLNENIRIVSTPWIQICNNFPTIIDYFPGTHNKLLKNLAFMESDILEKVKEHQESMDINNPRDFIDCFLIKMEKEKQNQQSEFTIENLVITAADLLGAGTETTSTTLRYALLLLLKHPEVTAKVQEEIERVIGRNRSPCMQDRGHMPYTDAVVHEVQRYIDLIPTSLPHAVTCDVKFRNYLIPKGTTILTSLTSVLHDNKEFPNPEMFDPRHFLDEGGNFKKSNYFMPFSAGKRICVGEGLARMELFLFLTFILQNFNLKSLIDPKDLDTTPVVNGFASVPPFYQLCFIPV
# Mus musculus = test: Toxicity in SCID beige mouse xenografted with human KPL4 cells assessed as body weight loss upto 12.5 mg/kg, po; assay type: organism-based; settings: in vivo
# [23] = AUC in Cynomolgus monkey at 2 mg/kg, po; assay type: ADME, organism-based, Macaca fascicularis; settings: in vivo
# [24] = Antitumor activity against human KPL4 cells xenografted in SCID beige mouse assessed as tumor growth inhibition at 12.5 mg/kg, po qd for 21 days; assay type: functional; settings: 504 h, read-out: TGI; procedure, shortened: as §1
# Cytochrome P450 1A2 = target: T1, Cytochrome P450 1A2 (Homo sapiens, UniProt P05177); test: Inhibition of CYP1A2 (unknown origin); assay type: ADME
# T1 sequence (P05177 whole entry): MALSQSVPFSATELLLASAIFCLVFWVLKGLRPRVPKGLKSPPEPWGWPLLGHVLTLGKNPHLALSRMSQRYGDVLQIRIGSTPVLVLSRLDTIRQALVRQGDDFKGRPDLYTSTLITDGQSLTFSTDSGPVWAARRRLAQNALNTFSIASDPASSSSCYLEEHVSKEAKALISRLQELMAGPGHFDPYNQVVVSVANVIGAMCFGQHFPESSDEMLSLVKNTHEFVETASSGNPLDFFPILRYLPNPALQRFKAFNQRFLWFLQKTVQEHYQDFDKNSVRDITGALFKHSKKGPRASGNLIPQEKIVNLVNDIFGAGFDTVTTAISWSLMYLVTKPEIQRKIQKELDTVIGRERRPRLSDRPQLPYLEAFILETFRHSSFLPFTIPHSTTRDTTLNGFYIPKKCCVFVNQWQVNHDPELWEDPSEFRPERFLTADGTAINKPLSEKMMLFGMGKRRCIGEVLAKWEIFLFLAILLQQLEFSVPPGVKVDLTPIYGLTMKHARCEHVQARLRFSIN
# [25] = Oral bioavailability in Cynomolgus monkey at 2 mg/kg; assay type: ADME, organism-based, Macaca fascicularis; settings: in vivo; procedure, shortened: as §4
# [26] = Antiproliferative activity against human PC3 cells after 4 days by luminescence plate reader method; assay type: functional, cell-based; settings: PC-3, 96 h
# [27] = target: Phosphatidylinositol 4-phosphate 3-kinase C2 domain-containing subunit beta (Homo sapiens) (UniProt O00750); test: Inhibition of PI3KC2b (unknown origin) at 1 uM
# Phosphatidylinositol 4-phosphate 3-kinase C2 domain-containing subunit beta (Homo sapiens), sequence (O00750 whole entry, the tested form may be a part): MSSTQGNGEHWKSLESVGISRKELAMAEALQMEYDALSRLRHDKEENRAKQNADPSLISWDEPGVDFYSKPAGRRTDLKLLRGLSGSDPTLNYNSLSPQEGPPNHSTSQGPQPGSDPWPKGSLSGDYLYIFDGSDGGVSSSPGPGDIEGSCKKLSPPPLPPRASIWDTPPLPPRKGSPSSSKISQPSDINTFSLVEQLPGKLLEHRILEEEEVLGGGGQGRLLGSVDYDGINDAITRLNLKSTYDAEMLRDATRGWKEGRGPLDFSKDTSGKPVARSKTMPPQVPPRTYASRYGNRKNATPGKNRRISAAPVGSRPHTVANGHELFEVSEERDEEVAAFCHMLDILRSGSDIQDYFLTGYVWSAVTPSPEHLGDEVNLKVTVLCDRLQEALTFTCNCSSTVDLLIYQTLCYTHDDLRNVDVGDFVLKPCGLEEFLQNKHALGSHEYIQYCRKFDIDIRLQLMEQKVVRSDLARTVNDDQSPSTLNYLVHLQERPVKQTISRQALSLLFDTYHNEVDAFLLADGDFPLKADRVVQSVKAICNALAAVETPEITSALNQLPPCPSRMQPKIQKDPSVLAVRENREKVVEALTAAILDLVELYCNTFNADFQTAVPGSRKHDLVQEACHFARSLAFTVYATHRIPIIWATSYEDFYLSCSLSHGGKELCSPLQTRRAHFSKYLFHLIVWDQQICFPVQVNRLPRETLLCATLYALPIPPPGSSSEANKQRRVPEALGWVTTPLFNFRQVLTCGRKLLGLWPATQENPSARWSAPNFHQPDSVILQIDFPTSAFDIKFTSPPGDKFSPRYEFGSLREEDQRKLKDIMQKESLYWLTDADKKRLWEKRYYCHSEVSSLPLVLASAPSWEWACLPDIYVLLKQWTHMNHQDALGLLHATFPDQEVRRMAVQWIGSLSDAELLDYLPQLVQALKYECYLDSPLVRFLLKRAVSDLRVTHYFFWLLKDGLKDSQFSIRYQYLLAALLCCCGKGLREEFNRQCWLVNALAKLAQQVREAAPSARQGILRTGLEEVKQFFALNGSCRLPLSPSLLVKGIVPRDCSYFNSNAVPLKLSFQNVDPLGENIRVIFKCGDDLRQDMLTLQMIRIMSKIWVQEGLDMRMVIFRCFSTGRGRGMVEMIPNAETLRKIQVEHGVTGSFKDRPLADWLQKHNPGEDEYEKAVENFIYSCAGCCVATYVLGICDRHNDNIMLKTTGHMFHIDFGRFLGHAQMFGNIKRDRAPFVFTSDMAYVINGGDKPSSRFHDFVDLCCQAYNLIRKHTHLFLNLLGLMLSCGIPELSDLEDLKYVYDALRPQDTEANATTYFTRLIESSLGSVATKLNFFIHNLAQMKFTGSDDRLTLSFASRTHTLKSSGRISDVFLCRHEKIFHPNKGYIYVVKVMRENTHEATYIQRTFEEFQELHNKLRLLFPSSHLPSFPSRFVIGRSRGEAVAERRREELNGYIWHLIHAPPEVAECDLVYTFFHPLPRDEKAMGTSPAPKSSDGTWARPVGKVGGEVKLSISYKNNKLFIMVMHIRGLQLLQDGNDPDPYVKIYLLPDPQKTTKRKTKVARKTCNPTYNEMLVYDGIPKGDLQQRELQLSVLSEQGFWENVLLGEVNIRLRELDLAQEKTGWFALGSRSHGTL
# Procedure, shortened: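 Kinase panel screen of 235 kinases at Invitrogen with compound at 1 µM; read-out was percent inhibition.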
# [28] = Volume of distribution at steady state in Sprague-Dawley rat at 1 mg/kg, iv; assay type: ADME, organism-based; settings: in vivo, read-out: Vdss
# [29] = Volume of distribution at steady state in Beagle dog at 1 mg/kg, iv; assay type: ADME, organism-based, Canis lupus familiaris; settings: in vivo, read-out: Vdss
# [30] = Antitumor activity against human MCF7-neo/Her2 cells xenografted in mouse assessed as tumor growth inhibition at 6.25 mg/kg, po qd for 21 days; assay type: functional; settings: 504 h, read-out: TGI; procedure, shortened: as §5
# [31] = Cmax in Cynomolgus monkey at 2 mg/kg, po; assay type: ADME, organism-based, Macaca fascicularis; design: dose 2 mg/kg, route oral; settings: in vivo; procedure, shortened: as §4
smiles,measurement,setting,value
CC(C)n1ncnc1-c1cn2c(n1)-c1ccc(O[C@@H](C)C(N)=O)cc1OCC2,pIC50,Cytochrome P450 2D6,< 5.00
same,Activity,KPL4,Dose-dependent effect
same,bioavailability,[1],55%
same,"fraction unbound at 4 h, 5 µM",[2],0.61
same,Cmax,[3],5.4 µM
same,Cmax,[4],31 µM
same,clearance,[5],10 mL/min/kg
same,Papp A→B,[6],13 ×10⁻⁶ cm/s
same,AUC,Canis familiaris [7],2.4 µM·h
same,inhibition in vivo at 6.25 mg/kg,[8],122%
same,"fraction unbound at 4 h, 5 µM",[9],0.37
same,F,Canis familiaris [10],100%
same,pEC50,[11],7.00
same,solubility thermodynamic,[12],82 µg/mL
same,AUC,[13],74 µM·h
same,pIC50,Cytochrome P450 3A4,< 5.00
same,inhibition in vivo at 1.56 mg/kg,[14],79%
same,"fraction unbound at 4 h, 5 µM",[15],0.62
same,Cmax,[16],2.1 µM
same,clearance,[17],8 mL/min/kg
same,bioavailability,[18],120%
same,clearance,[19],13 mL/min/kg
same,inhibition in vivo at 3.25 mg/kg,[20],97%
same,pEC50,[21],7.22
same,Vd,[22],1.5 L/kg
same,pIC50,Cytochrome P450 2C9,< 5.00
same,pIC50,Cytochrome P450 2C19,< 5.00
same,Activity,Mus musculus,< 10%
same,AUC,[23],4.8 µM·h
same,inhibition in vivo at 12.5 mg/kg,[24],121%
same,pIC50,Cytochrome P450 1A2,< 5.00
same,bioavailability,[25],72%
same,pEC50,[26],5.66
same,inhibition,[27],61%
same,Vd,[28],1.5 L/kg
same,Vd,[29],2.5 L/kg
same,inhibition in vivo at 6.25 mg/kg,[30],101%
same,Cmax,[31],1.5 µM
